The test system of experiment [1] is Candida albicans. Kind of experiment: Inhibition of Candida albicans CDR1 transporter expressed in Saccharomyces cerevisiae AD cells assessed as nile red accumulation at 70 uM after 30 mins by flow cytometric analysis relative to control. In kind it is cell-based. In outline:
(§1)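 S. cerevisiae AD strains overexpressing CaCdr1p (AD-CDR1) or CaMdr1p (AD-MDR1) were grown at 30 °C from OD600 0.1 to 0.25. They were resuspended as a 5% suspension in YEPD:water 1:2. Nile Red (7 μM final) was given ± inhibitor (70 μM) for 30 min at 30 °C. Accumulation was read by flow cytometry on 10 000 cells. Means ± SD, three independent experiments.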
A general note: Flow cytometry measures light scatter and fluorescence of single cells or particles in a stream.

Experiment [2] relates to Candida albicans. The experiment can be described thus: Inhibition of Candida albicans MDR1 transporter expressed in Saccharomyces cerevisiae AD cells assessed as nile red dye accumulation at 70 uM after 30 mins by flow cytometric analysis relative to control. It is filed as cell-based. The procedure, abridged:
as §1

Calls of active or inactive are those of the source. The rule behind the calls is not given here.

Take `CC(=O)O[C@H]1[C@@H](OC(C)=O)C(C)(C)/C=C/[C@H](C)C(=O)[C@@]2(OC(C)=O)C[C@@](C)(OC(C)=O)[C@H](O)[C@@H]2[C@H]2OC(=O)CC[C@@]2(OC(C)=O)[C@@H]1OC(=O)C(C)C`: the inhibition entry in experiment [1] and in experiment [2] was “inactive” each time.
In the case of `C=C1[C@@H](OC(C)=O)[C@H]2[C@@H](OC(C)=O)[C@](C)(O)C[C@]2(OC(C)=O)C(=O)[C@H](C)/C=C/C(C)(C)C(=O)[C@H](OC(=O)/C(C)=C/C)[C@H]1OC(C)=O`, the inhibition result in experiment [1] and in experiment [2] was “inactive” in each case.
Regarding `C=C1[C@@H](OC(=O)C(C)C)[C@H]2[C@@H](OC(=O)C(C)C)[C@](C)(OC(C)=O)C[C@]2(O)C(=O)[C@@H](C)/C=C/C(C)(C)[C@H](OC(C)=O)[C@H](OC(C)=O)[C@H]1OC(=O)c1ccccc1`, the inhibition result in experiment [1] and in experiment [2] was “inactive” in each case.
With `C=C1CCC2[C@@H](/C=C(\C)C(=O)[C@@]3(OC(C)=O)C[C@H](C)[C@H](OC(C)=O)[C@@H]3[C@H]1OC(C)=O)C2(C)C` (single isomer, unassigned), the inhibition result in experiment [1] and in experiment [2] was “inactive” throughout.
With `C=C1[C@@H](OC(C)=O)[C@H]2[C@@H](OC(C)=O)[C@](C)(OC(C)=O)C[C@]2(OC(C)=O)C(=O)[C@H](C)/C=C/C(C)(C)C(=O)[C@H](OC(=O)c2ccccc2)[C@H]1OC(C)=O`, the inhibition result in experiment [1] and in experiment [2] was “inactive” each time.
In the case of `C=C1[C@@H](OC(C)=O)[C@H]2[C@@H](OC(C)=O)[C@](C)(OC(=O)c3cccnc3)C[C@]2(O)C(=O)[C@@H](C)/C=C/C(C)(C)[C@H](OC(=O)c2cccnc2)[C@H](OC(C)=O)[C@H]1OC(=O)c1ccccc1`, the inhibition entry in experiment [1] and in experiment [2] was “inactive” throughout.
Regarding `C=C1[C@@H](OC(C)=O)[C@H]2[C@@H](OC(C)=O)[C@](C)(OC(C)=O)C[C@]2(OC(C)=O)C(=O)[C@H](C)/C=C/C(C)(C)C(=O)[C@H](OC(=O)/C(C)=C/C)[C@H]1OC(C)=O`, the inhibition result in experiment [1] and in experiment [2] was “inactive” throughout.
On to `C=C1[C@@H](OC(=O)C(C)C)[C@H]2[C@@H](OC(C)=O)[C@](C)(O)C[C@]2(O)C(=O)[C@@H](C)/C=C/C(C)(C)[C@H](OC(C)=O)[C@H](OC(C)=O)[C@H]1OC(=O)c1ccccc1`, for which the inhibition entry in experiment [1] and in experiment [2] was “inactive” in each case.
Regarding `C=C1[C@@H](OC(C)=O)[C@H]2[C@@H](OC(=O)c3ccccc3)[C@@H](C)C[C@]2(O)[C@H](O)[C@H](C)/C=C/C(C)(C)C(=O)[C@H](O)[C@H]1OC(C)=O`, the inhibition result in experiment [1] and in experiment [2] was “inactive” throughout.
For the compound `C=C1[C@@H](OC(C)=O)[C@H]2[C@@H](OC(C)=O)[C@](C)(O)C[C@]2(OC(C)=O)C(=O)[C@H](C)/C=C/C(C)(C)C(=O)[C@H](OC(=O)c2ccccc2)[C@H]1OC(C)=O`, the inhibition entry in experiment [1] and in experiment [2] was “inactive” each time.
Turning to `CC(=O)O[C@H]1[C@@H](OC(C)=O)C(C)(C)/C=C/[C@@](C)(O)C(=O)[C@@]2(O)C[C@@](C)(OC(C)=O)[C@H](OC(C)=O)[C@@H]2[C@H]2OC(=O)CC[C@@]2(OC(=O)C(C)C)[C@@H]1OC(=O)C(C)C`, the inhibition result in experiment [1] and in experiment [2] was “inactive” throughout.
For the compound `C=C1[C@@H](OC(=O)C(C)C)[C@H]2[C@@H](OC(C)=O)[C@@H](C)C[C@]2(O)C(=O)[C@@H](C)/C=C/C(C)(C)[C@H](OC(C)=O)[C@H](OC(C)=O)[C@H]1OC(=O)c1ccccc1`, the inhibition result in experiment [1] and in experiment [2] was “inactive” each time.
Turning to `C=C1[C@@H](OC(=O)c2ccccc2)[C@H]2[C@@H](O)[C@](C)(OC(C)=O)C[C@]2(O)C(=O)[C@@H](C)/C=C/C(C)(C)[C@H](OC(C)=O)[C@H](OC(C)=O)[C@H]1OC(=O)c1ccccc1`, the inhibition result in experiment [1] and in experiment [2] was “inactive” in each case.
Regarding `C=C1[C@@H](OC(=O)C(C)C)[C@H]2[C@@H](OC(C)=O)[C@](C)(OC(=O)c3cccnc3)C[C@]2(O)C(=O)[C@@H](C)/C=C/C(C)(C)[C@H](OC(=O)c2cccnc2)[C@H](OC(C)=O)[C@H]1OC(=O)c1ccccc1`, the inhibition result in experiment [1] and in experiment [2] was “inactive” each time.
Regarding `C=C1[C@@H](OC(C)=O)[C@H]2[C@@H](OC(C)=O)[C@](C)(OC(C)=O)C[C@]2(OC(C)=O)C(=O)[C@H](C)/C=C/C(C)(C)C(=O)[C@H](OC(C)=O)[C@H]1OC(C)=O`, the inhibition entry in experiment [1] and in experiment [2] was “inactive” in each case.
On to `C=C1[C@@H](OC(=O)c2ccccc2)[C@H]2[C@@H](OC(C)=O)[C@](C)(O)C[C@]2(O)C(=O)[C@@H](C)/C=C/C(C)(C)[C@H](OC(C)=O)[C@H](OC(C)=O)[C@H]1OC(=O)c1cccnc1`, for which the inhibition entry in experiment [1] and in experiment [2] was “inactive” in each case.
Turning to `C=C1[C@@H](OC(=O)C(C)C)[C@H]2[C@@H](OC(=O)c3ccccc3)[C@](C)(OC(C)=O)C[C@]2(O)C(=O)[C@@H](C)/C=C/C(C)(C)[C@H](OC(C)=O)[C@H](OC(C)=O)[C@H]1OC(=O)C(C)C`, the inhibition entry in experiment [1] and in experiment [2] was “inactive” each time.
Take `C=C1[C@@H](OC(C)=O)[C@H]2[C@@H](OC(=O)c3ccccc3)[C@@H](C)C[C@]2(O)[C@H](OC(C)=O)[C@H](C)/C=C/[C@@](C)(CO)C(=O)[C@H](O)[C@H]1OC(C)=O`: the inhibition entry in experiment [1] and in experiment [2] was “inactive” throughout.
In the case of `C=C1[C@@H](OC(C)=O)[C@H]2[C@@H](OC(C)=O)[C@](C)(OC(=O)c3cccnc3)C[C@]2(OC(C)=O)C(=O)[C@@H](C)/C=C/C(C)(C)[C@H](OC(=O)c2cccnc2)[C@H](OC(C)=O)[C@H]1OC(=O)C(C)C`, the inhibition result in experiment [1] and in experiment [2] was “inactive” throughout.
`C=C1[C@@H](OC(C)=O)[C@H]2[C@@H](OC(=O)c3ccccc3)[C@@H](C)C[C@]2(O)[C@H](O)[C@H](C)/C=C/C(C)(C)C(=O)[C@H](OC(C)=O)[C@H]1OC(C)=O`: the inhibition entry in experiment [1] and in experiment [2] was “inactive” in each case.
As to `C=C1[C@@H](OC(=O)C(C)C)[C@H]2[C@@H](O)[C@](C)(OC(C)=O)C[C@]2(O)C(=O)[C@@H](C)/C=C/C(C)(C)[C@H](OC(C)=O)[C@H](OC(C)=O)[C@H]1OC(=O)c1ccccc1`, the inhibition result in experiment [1] and in experiment [2] was “inactive” in each case.
Take `C=C1[C@@H](OC(C)=O)[C@H]2[C@@H](OC(C)=O)[C@](C)(O)C[C@]2(OC(C)=O)C(=O)[C@H](C)/C=C/C(C)(C)C(=O)[C@H](OC(=O)C(C)C)[C@H]1OC(C)=O`: the inhibition entry in experiment [1] and in experiment [2] was “inactive” throughout.
Turning to `C=C1[C@@H](OC(=O)c2ccccc2)[C@H]2[C@@H](O)[C@](C)(OC(C)=O)C[C@]2(O)C(=O)[C@@H](C)/C=C/C(C)(C)[C@H](OC(C)=O)[C@H](O)[C@H]1OC(=O)c1ccccc1`, the inhibition entry in experiment [1] and in experiment [2] was “inactive” throughout.
Take `C=C1[C@@H](OC(=O)C(C)C)[C@H]2[C@@H](OC(C)=O)[C@](C)(OC(C)=O)C[C@]2(O)C(=O)[C@@H](C)/C=C/C(C)(C)[C@H](OC(C)=O)[C@H](OC(C)=O)[C@H]1OC(=O)c1ccccc1`: the inhibition entry in experiment [1] and in experiment [2] was “inactive” in each case.
As to `C=C1[C@@H](OC(C)=O)[C@H]2[C@@H](OC(C)=O)[C@](C)(OC(=O)c3cccnc3)C[C@]2(OC(C)=O)C(=O)[C@@H](C)/C=C/C(C)(C)[C@H](OC(=O)c2cccnc2)[C@H](OC(C)=O)[C@H]1OC(=O)c1ccccc1`, the inhibition result in experiment [1] and in experiment [2] was “inactive” in each case.
For `CC(=O)O[C@H]1[C@@H](OC(C)=O)C(C)(C)/C=C/[C@@](C)(O)C(=O)[C@@]2(OC(C)=O)C[C@@](C)(OC(C)=O)[C@H](OC(C)=O)[C@@H]2[C@H]2OC(=O)CC[C@@]2(OC(C)=O)[C@@H]1OC(=O)C(C)C`, the inhibition entry in experiment [1] and in experiment [2] was “inactive” throughout.

Source of the values: ChEMBL document CHEMBL4052591, “Evaluation of Jatrophane Esters from Euphorbia spp. as Modulators of Candida albicans Multidrug Transporters” (2017).
